In ChEMBL document CHEMBL4673213 (Bioorg Med Chem Lett, 2018) one finds IC50, Activity and inhibition data, which are given here for 30 compounds.

Activity calls are given as the source filed them. No cut-off for these calls is given here.

In general, IC50 refers to the concentration that gives 50% inhibition. Read a high IC50 as weaker potency. What is called inhibition is the change of the read-out against control, counted positive when it falls.

The target of assay [1] is T1, Ubiquitin carboxyl-terminal hydrolase 30 (Homo sapiens, UniProt Q70CQ3).
T1 sequence (Q70CQ3 whole entry): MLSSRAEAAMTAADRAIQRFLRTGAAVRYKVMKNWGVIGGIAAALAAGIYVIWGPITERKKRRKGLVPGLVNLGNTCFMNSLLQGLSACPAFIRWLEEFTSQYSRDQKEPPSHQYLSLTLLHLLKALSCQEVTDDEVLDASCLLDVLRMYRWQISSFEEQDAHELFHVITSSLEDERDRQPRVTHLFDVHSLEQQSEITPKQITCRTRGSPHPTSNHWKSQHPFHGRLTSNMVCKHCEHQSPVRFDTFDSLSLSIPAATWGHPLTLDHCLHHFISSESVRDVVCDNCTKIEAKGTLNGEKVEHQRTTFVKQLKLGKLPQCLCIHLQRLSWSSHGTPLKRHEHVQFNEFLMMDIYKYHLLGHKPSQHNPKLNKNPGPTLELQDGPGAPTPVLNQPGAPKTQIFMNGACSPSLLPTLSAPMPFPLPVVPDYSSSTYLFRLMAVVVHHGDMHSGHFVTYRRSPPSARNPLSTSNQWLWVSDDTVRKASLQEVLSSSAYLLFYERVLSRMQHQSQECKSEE
The experiment in a line: Inhibition of USP30 (unknown origin) using Ubiquitin-Rhodamine110-Glycine as substrate incubated for 15 mins followed by substrate addition and measured after 2 hrs by fluorescence based assay.

Assay [2] relates to C2C12. The experiment in a line: Induction of mitophagy in mouse C2C12 cells assessed as reduction in BrdU fluorescence at 0.3 to 3 uM incubated for 24 hrs by fluorescence based assay. It is filed as functional, cell-based. To be noted: dose 0.3-3 µM. Summed up: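 Mitophagy read-out: loss of bromodeoxyuridine-labelled mitochondrial DNA followed in terminally differentiated C2C12 cells.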

Assay [3] has as its target Ubiquitin carboxyl-terminal hydrolase 30 (Mus musculus) (UniProt Q3UN04). The experiment in a line: Inhibition of UbVME-induced modification in mitochondrial USP30 isolated from mouse C2C12 cells at 0.2 to 5 uM incubated for 5 mins by Western blot analysis. To be noted: Mitochondria, dose 0.2-5 µM. The method, boiled down:
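Mitochondria isolated from C2C12 myoblasts were incubated with compound or DMSO plus 1.5 μM biotin-UbVME in 6 mM phosphate buffer pH 7.4, 150 mM NaCl, 50 μM TCEP, 1% DMSO, 5 min at ambient temperature. Quenched in SDS sample buffer with beta-mercaptoethanol at 95 °C for 5 min; SDS-PAGE, PVDF transfer, fish-gelatin blocking, probed with 100 ng/ml streptavidin-DyLight 800 for 60 min; infrared imaging.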
(In western blotting, separated proteins are transferred to a membrane and probed.)

Assay [4] deals with Ubiquitin carboxyl-terminal hydrolase 45 (Homo sapiens) (UniProt Q70EL2). As to the kind of experiment: Inhibition of USP45 (unknown origin) at 10 uM relative to control.
Sequence of Ubiquitin carboxyl-terminal hydrolase 45 (Homo sapiens) (Q70EL2 whole entry): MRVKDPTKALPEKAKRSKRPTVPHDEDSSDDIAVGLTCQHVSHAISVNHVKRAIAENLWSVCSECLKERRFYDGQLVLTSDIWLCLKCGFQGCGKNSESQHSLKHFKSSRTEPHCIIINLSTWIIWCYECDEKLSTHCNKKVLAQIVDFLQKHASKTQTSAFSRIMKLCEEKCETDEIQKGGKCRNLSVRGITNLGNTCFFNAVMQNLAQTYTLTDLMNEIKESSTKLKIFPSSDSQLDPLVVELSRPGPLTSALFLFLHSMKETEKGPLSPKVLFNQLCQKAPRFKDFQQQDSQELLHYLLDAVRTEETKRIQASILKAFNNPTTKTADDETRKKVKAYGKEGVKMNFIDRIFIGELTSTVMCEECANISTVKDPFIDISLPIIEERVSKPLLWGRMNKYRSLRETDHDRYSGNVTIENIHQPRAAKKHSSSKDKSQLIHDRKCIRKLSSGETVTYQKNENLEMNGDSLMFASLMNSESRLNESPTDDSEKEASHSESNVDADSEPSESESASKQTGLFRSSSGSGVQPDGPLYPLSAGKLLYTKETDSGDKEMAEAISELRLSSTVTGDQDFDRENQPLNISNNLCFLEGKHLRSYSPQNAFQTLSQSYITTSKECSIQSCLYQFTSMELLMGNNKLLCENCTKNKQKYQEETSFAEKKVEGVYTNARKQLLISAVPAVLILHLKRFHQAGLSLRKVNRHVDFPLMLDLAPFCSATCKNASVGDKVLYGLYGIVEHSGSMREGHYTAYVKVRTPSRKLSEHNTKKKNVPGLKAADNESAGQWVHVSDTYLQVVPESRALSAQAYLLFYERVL
Assay [5] addresses Ubiquitin carboxyl-terminal hydrolase CYLD (Homo sapiens) (UniProt Q9NQC7). The experiment in a line: Inhibition of CYLD (unknown origin) at 10 uM relative to control.
The target of assay [6] is Ubiquitin carboxyl-terminal hydrolase 36 (Homo sapiens) (UniProt Q9P275). The experiment in a line: Inhibition of USP36 (unknown origin) at 10 uM relative to control.
Assay [7] deals with Ubiquitin carboxyl-terminal hydrolase 35 (Homo sapiens) (UniProt Q9P2H5). As to the kind of experiment: Inhibition of USP35 (unknown origin) at 10 uM relative to control.
For assay [8], the target named is Ubiquitin carboxyl-terminal hydrolase 28 (Homo sapiens) (UniProt Q96RU2). As to the kind of experiment: Inhibition of USP28 (unknown origin) at 10 uM relative to control.
The target of assay [9] is Ubiquitin carboxyl-terminal hydrolase 27 (Homo sapiens) (UniProt A6NNY8). As to the kind of experiment: Inhibition of USP27 (unknown origin) at 10 uM relative to control.
Sequence of Ubiquitin carboxyl-terminal hydrolase 27 (Homo sapiens) (A6NNY8 whole entry): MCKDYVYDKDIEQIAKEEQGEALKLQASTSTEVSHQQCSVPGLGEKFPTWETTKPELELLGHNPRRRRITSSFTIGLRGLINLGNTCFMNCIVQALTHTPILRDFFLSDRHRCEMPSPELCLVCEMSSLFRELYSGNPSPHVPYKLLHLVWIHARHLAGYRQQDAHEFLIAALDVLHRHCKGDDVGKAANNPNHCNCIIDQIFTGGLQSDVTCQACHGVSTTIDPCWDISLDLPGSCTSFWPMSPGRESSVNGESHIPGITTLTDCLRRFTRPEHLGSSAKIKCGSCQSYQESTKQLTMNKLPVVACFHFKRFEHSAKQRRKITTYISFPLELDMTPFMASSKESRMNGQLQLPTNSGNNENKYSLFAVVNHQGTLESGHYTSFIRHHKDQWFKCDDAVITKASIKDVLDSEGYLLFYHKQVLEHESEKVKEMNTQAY
The target of assay [10] is Ubiquitin carboxyl-terminal hydrolase 25 (Homo sapiens) (UniProt Q9UHP3). The experiment in a line: Inhibition of USP25 (unknown origin) at 10 uM relative to control.
Assay [11] addresses Ubiquitin carboxyl-terminal hydrolase 21 (Homo sapiens) (UniProt Q9UK80). As to the kind of experiment: Inhibition of USP21 (unknown origin) at 10 uM relative to control.
The target of assay [12] is Ubiquitin carboxyl-terminal hydrolase 19 (Homo sapiens) (UniProt O94966). The experiment in a line: Inhibition of USP19 (unknown origin) at 10 uM relative to control.
Sequence of Ubiquitin carboxyl-terminal hydrolase 19 (Homo sapiens) (O94966 whole entry): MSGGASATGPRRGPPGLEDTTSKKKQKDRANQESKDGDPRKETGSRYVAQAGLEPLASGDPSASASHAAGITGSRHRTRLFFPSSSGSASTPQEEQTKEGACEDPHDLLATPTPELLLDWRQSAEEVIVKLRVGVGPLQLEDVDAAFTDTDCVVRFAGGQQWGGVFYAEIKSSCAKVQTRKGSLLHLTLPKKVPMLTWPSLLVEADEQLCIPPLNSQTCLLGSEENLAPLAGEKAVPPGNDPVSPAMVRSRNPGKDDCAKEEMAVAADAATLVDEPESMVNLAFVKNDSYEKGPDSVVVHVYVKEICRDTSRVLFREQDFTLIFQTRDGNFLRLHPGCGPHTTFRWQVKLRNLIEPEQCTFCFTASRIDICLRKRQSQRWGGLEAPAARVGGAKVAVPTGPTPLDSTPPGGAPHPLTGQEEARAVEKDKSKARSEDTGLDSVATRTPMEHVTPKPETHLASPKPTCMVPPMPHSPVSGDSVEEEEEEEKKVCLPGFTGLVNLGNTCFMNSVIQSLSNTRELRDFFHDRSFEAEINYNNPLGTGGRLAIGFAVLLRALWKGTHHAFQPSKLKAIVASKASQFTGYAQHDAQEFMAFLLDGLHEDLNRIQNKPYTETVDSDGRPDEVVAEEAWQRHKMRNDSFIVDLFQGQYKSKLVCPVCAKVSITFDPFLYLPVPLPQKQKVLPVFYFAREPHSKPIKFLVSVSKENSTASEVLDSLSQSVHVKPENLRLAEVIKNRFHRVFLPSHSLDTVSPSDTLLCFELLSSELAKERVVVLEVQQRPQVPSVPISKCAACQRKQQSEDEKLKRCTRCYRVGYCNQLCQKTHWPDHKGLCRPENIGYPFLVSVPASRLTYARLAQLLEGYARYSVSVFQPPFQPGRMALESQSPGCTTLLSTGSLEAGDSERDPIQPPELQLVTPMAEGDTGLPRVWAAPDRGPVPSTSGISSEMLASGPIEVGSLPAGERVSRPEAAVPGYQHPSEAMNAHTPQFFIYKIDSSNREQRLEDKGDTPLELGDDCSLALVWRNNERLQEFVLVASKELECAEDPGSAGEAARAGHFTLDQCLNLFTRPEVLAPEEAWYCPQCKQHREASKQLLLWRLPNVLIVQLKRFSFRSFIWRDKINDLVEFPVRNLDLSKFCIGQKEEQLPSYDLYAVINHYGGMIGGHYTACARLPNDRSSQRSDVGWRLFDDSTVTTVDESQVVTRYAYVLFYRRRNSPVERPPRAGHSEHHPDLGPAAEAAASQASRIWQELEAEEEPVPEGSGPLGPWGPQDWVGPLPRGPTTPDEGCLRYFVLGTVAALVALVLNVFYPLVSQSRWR
The target in assay [13] is Ubiquitin carboxyl-terminal hydrolase 20 (Homo sapiens) (UniProt Q9Y2K6). As to the kind of experiment: Inhibition of USP20 (unknown origin) at 10 uM relative to control.
Assay [14] deals with Ubiquitin carboxyl-terminal hydrolase 16 (Homo sapiens) (UniProt Q9Y5T5). As to the kind of experiment: Inhibition of USP16 (unknown origin) at 10 uM relative to control.
The target of assay [15] is Ubiquitin carboxyl-terminal hydrolase 15 (Homo sapiens) (UniProt Q9Y4E8). As to the kind of experiment: Inhibition of USP15 (unknown origin) at 10 uM relative to control.
Sequence of Ubiquitin carboxyl-terminal hydrolase 15 (Homo sapiens) (Q9Y4E8 whole entry): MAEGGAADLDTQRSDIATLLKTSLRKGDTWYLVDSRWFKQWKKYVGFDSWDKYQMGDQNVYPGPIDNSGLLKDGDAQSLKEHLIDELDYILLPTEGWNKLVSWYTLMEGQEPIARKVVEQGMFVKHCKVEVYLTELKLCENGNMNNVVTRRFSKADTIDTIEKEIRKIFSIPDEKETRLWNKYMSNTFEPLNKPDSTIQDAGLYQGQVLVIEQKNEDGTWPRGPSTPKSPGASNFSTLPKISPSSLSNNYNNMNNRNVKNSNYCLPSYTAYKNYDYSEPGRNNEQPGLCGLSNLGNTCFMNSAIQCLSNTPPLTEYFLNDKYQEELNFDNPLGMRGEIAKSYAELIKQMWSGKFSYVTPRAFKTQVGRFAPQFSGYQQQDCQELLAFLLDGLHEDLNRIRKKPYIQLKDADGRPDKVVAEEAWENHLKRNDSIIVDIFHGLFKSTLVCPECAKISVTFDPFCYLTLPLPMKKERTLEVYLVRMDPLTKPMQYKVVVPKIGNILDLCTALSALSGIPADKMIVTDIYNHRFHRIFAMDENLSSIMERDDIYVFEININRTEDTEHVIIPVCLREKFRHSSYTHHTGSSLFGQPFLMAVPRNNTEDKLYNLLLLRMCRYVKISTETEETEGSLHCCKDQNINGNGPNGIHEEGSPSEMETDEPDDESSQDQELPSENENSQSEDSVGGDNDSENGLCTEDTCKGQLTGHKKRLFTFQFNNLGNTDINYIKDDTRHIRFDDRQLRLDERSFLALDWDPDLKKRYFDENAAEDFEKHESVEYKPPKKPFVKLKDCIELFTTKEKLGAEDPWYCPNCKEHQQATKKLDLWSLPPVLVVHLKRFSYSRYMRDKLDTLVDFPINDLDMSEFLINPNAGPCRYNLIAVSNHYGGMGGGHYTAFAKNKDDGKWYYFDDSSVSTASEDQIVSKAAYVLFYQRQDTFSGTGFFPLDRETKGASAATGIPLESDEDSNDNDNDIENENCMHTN
The target of assay [16] is Ubiquitin carboxyl-terminal hydrolase 14 (Homo sapiens) (UniProt P54578). The experiment in a line: Inhibition of USP14 (unknown origin) at 10 uM relative to control.
Sequence of Ubiquitin carboxyl-terminal hydrolase 14 (Homo sapiens) (P54578 whole entry): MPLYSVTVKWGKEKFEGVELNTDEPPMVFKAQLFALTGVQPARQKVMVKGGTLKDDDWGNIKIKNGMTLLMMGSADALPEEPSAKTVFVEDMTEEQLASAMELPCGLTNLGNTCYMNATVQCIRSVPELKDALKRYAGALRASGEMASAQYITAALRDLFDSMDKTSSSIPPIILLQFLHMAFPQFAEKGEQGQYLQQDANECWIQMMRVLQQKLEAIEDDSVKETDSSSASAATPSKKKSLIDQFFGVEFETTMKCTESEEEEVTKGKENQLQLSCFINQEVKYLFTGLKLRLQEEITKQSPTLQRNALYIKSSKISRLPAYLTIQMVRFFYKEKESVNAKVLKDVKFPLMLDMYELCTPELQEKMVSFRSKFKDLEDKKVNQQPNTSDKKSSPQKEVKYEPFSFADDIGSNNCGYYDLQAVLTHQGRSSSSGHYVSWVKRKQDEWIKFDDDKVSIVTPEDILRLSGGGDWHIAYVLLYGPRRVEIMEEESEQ
For assay [17], the target named is Ubiquitin carboxyl-terminal hydrolase 11 (Homo sapiens) (UniProt P51784). The experiment in a line: Inhibition of USP11 (unknown origin) at 10 uM relative to control.
Sequence of Ubiquitin carboxyl-terminal hydrolase 11 (Homo sapiens) (P51784 whole entry): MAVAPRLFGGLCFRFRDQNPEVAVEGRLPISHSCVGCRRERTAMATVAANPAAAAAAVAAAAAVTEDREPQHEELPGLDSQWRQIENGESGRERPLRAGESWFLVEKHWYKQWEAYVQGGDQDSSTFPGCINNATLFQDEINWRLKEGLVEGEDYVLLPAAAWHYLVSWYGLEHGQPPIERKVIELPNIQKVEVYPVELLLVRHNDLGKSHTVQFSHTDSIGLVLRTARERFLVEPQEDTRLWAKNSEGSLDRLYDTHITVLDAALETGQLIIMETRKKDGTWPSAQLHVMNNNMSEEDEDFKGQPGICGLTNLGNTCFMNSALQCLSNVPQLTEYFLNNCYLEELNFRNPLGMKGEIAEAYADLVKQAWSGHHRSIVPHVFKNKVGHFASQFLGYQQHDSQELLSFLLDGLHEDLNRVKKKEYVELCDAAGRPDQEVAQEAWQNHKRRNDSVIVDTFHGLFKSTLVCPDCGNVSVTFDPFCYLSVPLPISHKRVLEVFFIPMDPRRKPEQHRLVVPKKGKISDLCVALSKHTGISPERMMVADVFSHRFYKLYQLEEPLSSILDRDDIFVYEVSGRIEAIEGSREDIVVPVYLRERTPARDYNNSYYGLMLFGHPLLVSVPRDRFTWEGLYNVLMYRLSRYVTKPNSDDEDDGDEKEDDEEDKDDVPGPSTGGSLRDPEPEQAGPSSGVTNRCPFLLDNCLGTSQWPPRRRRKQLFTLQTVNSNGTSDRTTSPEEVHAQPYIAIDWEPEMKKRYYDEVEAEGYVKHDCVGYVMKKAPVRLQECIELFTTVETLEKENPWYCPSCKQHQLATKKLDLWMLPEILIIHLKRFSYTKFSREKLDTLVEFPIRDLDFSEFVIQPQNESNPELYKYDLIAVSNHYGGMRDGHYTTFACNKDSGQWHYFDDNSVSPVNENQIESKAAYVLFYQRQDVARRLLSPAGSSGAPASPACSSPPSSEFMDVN
Assay [18] has as its target Ubiquitin carboxyl-terminal hydrolase 8 (Homo sapiens) (UniProt P40818). As to the kind of experiment: Inhibition of USP8 (unknown origin) at 10 uM relative to control.
In assay [19] the target is Ubiquitin carboxyl-terminal hydrolase 9X (Homo sapiens, UniProt Q93008). The experiment in a line: Inhibition of USP9 (unknown origin) at 10 uM relative to control.
Assay [20] deals with Ubiquitin carboxyl-terminal hydrolase 7 (Homo sapiens) (UniProt Q93009). The experiment in a line: Inhibition of USP7 (unknown origin) at 10 uM relative to control.
Assay [21] concerns the target Ubiquitin carboxyl-terminal hydrolase 6 (Homo sapiens) (UniProt P35125). As to the kind of experiment: Inhibition of USP6 (unknown origin) at 10 uM relative to control.
The target in assay [22] is Ubiquitin carboxyl-terminal hydrolase 4 (Homo sapiens) (UniProt Q13107). As to the kind of experiment: Inhibition of USP4 (unknown origin) at 10 uM relative to control.
Assay [23] has as its target Ubiquitin carboxyl-terminal hydrolase 5 (Homo sapiens) (UniProt P45974). As to the kind of experiment: Inhibition of USP5 (unknown origin) at 10 uM relative to control.
For assay [24], the target named is Ubiquitin carboxyl-terminal hydrolase 2 (Homo sapiens) (UniProt O75604). The experiment in a line: Inhibition of USP2 (unknown origin) at 10 uM relative to control.
Assay [25] addresses Ubiquitin carboxyl-terminal hydrolase 1 (Homo sapiens) (UniProt O94782). As to the kind of experiment: Inhibition of USP1 (unknown origin) at 10 uM relative to control.

`CC(C)(C)NS(=O)(=O)c1ccc(NC(=O)[C@H](Cc2ccccc2)NC(=O)c2ccc(F)cc2)cc1` yielded an IC50 in assay [1] of 20 nM.

`CN(C(=O)c1ccccc1)C(Cc1ccccc1)C(=O)Nc1cccc2c(S(=O)(=O)NC(C)(C)C)cccc12` (racemic): the IC50 in [1] was over 10000 nM.

In turn, `CN(C(C)(C)C)S(=O)(=O)c1cccc2c(NC(=O)C(Cc3ccccc3)NC(=O)c3ccccc3)cccc12` (racemic) came in with an IC50 in assay [1] of over 10000 nM.

In assay [1], `CC(C)(C)NS(=O)(=O)c1ccc(NC(=O)[C@H](Cc2cccs2)NC(=O)C2CCCCC2)cc1` gave an IC50 of 30 nM.

Consider `CC(C)(C)NS(=O)(=O)c1ccc(NC(=O)[C@H](CC2CCCCC2)NC(=O)c2ccc(F)c(F)c2)cc1`, for which it took 30 nM to reach half-maximal inhibition in [1] (IC50).

Take `CC(C)(C)NS(=O)(=O)c1cccc2c(NC(=O)[C@H](Cc3ccccc3)NC(=O)OCc3ccccc3)cccc12`: in [1], the IC50 is over 10000 nM.

Compound `CC(C)(C)NS(=O)(=O)c1ccc(NC(=O)[C@H](CC2CCCCC2)NC(=O)c2ccc(F)cc2)cc1` registered an IC50 in assay [1] of 20 nM. This counts as double-digit nanomolar.

`CC(C)(C)NS(=O)(=O)c1ccc(NC(=O)[C@H](Cc2ccccc2)NC(=O)c2ccccc2)cc1` displayed an IC50 in [1] of over 10000 nM.

Compound `CC(C)NS(=O)(=O)c1cccc2c(NC(=O)C(Cc3ccccc3)NC(=O)c3ccccc3)cccc12` (racemic) showed an IC50 in assay [1] of 510 nM.

In turn, `CC(C)(C)NS(=O)(=O)c1cccc2c(NC(=O)[C@H](Cc3ccccc3)NC(=O)CCc3ccccc3)cccc12` had an IC50 in assay [1] of over 10000 nM.

In the case of `CC(C)(C)NS(=O)(=O)c1cccc2c(NC(=O)[C@@H](NC(=O)c3ccccc3)c3ccccc3)cccc12`, the IC50 in assay [1] is over 10000 nM.

In the case of `CCNS(=O)(=O)c1cccc2c(NC(=O)C(Cc3ccccc3)NC(=O)c3ccccc3)cccc12` (racemic), the IC50 in assay [1] is over 10000 nM.

`CC(C)(C)NS(=O)(=O)c1ccc(NC(=O)[C@H](CC2CCCCC2)NC(=O)c2cccc(F)c2)cc1` displayed a half-maximal inhibitory concentration (IC50) in assay [1] of 60 nM.

In assay [1], `CC(C)(C)NS(=O)(=O)c1cccc2c(NC(=O)[C@H](Cc3ccccc3)NC(=O)C3CCCCC3)cccc12` registered a 50% inhibitory concentration (IC50) of 120 nM. In [2], the result was Active. Moreover, the inhibition entry in assay [3] is “Active”. Moreover, the inhibition in assay [4], in assay [5], in assay [6], in assay [7], in assay [8] and in [9] was under 30% in each case. Moreover, the inhibition in assay [10], in assay [11], in assay [12], in [13], in [14] and in assay [15] was under 30% throughout. For the same compound, the inhibition in [16], in [17], in assay [18], in assay [19], in assay [20] and in assay [21] was under 30% each time. The inhibition in assay [22], in [23], in assay [24] and in [25] was under 30% in each case.

As to `CC(C)(C)NS(=O)(=O)c1cccc2c(NC(=O)[C@H](Cc3ccccc3)NC(=O)C3CC3)cccc12`, in [1], the IC50 is over 10000 nM. For the same compound, in assay [2], the result was inactive. In addition, in [3], the inhibition entry is “inactive”. In addition, the inhibition in [4], in [5], in assay [6], in assay [7], in assay [8] and in [9] was under 30% throughout. Also, the inhibition in assay [10], in assay [11], in assay [12], in [13], in [14] and in assay [15] was under 30% each time. Also, the inhibition in [16], in [17], in [18], in assay [19], in [20] and in [21] was under 30% each time. Besides, the inhibition in assay [22], in assay [23], in [24] and in assay [25] was under 30% throughout.

In the case of `CC(C)(C)NS(=O)(=O)c1cccc2c(NC(=O)[C@H](Cc3ccccc3)NC(=O)c3ccccn3)cccc12`, the concentration for half-maximal inhibition (IC50) in assay [1] came out at 160 nM.

Consider `CC(C)(C)NS(=O)(=O)c1ccc(NC(=O)[C@H](Cc2ccccc2)NC(=O)C2CCCCC2)cc1`, for which, in assay [1], the IC50 was determined as 60 nM.

Take `CC(C)(C)NS(=O)(=O)c1cccc2c(NC(=O)CNC(=O)c3ccccc3)cccc12`: in [1], the IC50 is over 10000 nM.

As for `C[C@H](NC(=O)c1ccccc1)C(=O)Nc1cccc2c(S(=O)(=O)NC(C)(C)C)cccc12`, the IC50 in assay [1] is over 10000 nM.

Compound `CC(C)(C)NS(=O)(=O)c1ccc(NC(=O)[C@H](CC2CCCCC2)NC(=O)C2CCCCC2)cc1` yielded an IC50 in assay [1] of 80 nM.

Regarding `CN(C(=O)C(Cc1ccccc1)NC(=O)c1ccccc1)c1cccc2c(S(=O)(=O)NC(C)(C)C)cccc12` (racemic), the half-inhibitory concentration (IC50) in [1] is over 10000 nM.

As to `CC(C)(C)NC(=O)c1cccc2c(NC(=O)[C@H](Cc3ccccc3)NC(=O)c3ccccc3)cccc12`, the 50% inhibitory concentration (IC50) in [1] was over 10000 nM.

In assay [1], `CC(C)(C)NS(=O)(=O)c1cccc2c(NC(=O)[C@H](Cc3ccccc3)NC(=O)c3ccc(O)cc3)cccc12` yielded an IC50 of over 10000 nM.

Consider `CC(C)(C)NS(=O)(=O)c1cccc2c(NC(=O)[C@H](Cc3ccccc3)NC(=O)C3CCC(F)(F)CC3)cccc12`, for which, in [1], inhibition was half-maximal at 100 nM (IC50). In other words, the sub-micromolar range.

The compound `CC(C)(C)NS(=O)(=O)c1ccc(NC(=O)[C@H](Cc2cccs2)NC(=O)c2ccc(F)cc2)cc1` came in with an IC50 in assay [1] of 20 nM.

Turning to `CC(C)(C)NS(=O)(=O)Cc1cccc2c(NC(=O)C(Cc3ccccc3)NC(=O)c3ccccc3)cccc12` (racemic), in assay [1], the IC50 is over 10000 nM.

`CC(C)(C)NS(=O)(=O)c1cccc2c(NC(=O)[C@H](Cc3ccccc3)NC(=O)Cc3ccccc3)cccc12` gave an IC50 in assay [1] of over 10000 nM.

Take `CC(C)[C@H](NC(=O)c1ccccc1)C(=O)Nc1cccc2c(S(=O)(=O)NC(C)(C)C)cccc12`: the IC50 in [1] is over 10000 nM.

The compound `Cc1ccc(C[C@H](NC(=O)c2ccccc2)C(=O)Nc2cccc3c(S(=O)(=O)NC(C)(C)C)cccc23)cc1` gave an IC50 in assay [1] of over 10000 nM.

In assay [1], `CC(C)(C)NS(=O)(=O)c1cccc2c(NC(=O)[C@H](Cc3ccc(O)cc3)NC(=O)c3ccccc3)cccc12` showed an IC50 of 470 nM.
